# NPY-Y2 antag: NPY-Y2 (human) receptor antagonism | AID 793 | P49146 | NPY-Y2 expressing cells, antagonist mode | actives 0.99% (n = 140,000) | inhibition, % at 2.7 µM; in the data active = inhibition above about 17%
# NPY2 pot ag: potentiators or agonists of human neuropeptide Y receptor Y2 | P49146 | cells expressing NPY-Y2, potentiator/agonist read-out | activation, % at 3.6 µM | actives 0.45% (n = 220,000); in the data active = activation above about 27%;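 also: cells stimulated with NPY near EC25 plus isoproterenol at EC100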
# NPY-Y1 PAM-ag: potentiators or agonists of human neuropeptide Y receptor Y1; activation, % at 3.6 µM; P25929; actives 0.37% (n = 220,000); NPY-Y1 expressing cells, potentiator/agonist activation; AID 1304; in the data active = activation above about 33%, passing the limit was not always enough;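 also: cells stimulated with NPY at EC10 then isoproterenol at EC100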
# Target sequence (P25929 whole entry, looked up): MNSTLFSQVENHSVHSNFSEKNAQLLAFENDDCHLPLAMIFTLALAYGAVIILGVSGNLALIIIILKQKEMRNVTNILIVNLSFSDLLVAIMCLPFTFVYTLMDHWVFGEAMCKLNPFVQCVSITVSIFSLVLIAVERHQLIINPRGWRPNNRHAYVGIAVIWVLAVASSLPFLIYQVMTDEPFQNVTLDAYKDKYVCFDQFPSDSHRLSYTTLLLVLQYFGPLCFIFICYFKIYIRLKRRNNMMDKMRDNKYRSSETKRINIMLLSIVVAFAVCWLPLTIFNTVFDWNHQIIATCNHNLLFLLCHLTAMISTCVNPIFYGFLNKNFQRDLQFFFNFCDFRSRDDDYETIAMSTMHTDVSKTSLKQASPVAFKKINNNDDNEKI
# Rad51 HR inh: blocks human Rad51 in homologous recombination; Q06609; hRad51 DNA strand exchange, fluorescence dequenching; inhibition, % at 10 µM; actives 0.085% (n = 200,000); AID 1385;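 active = inhibition above 40% at the single screening dose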
# Target sequence (Q06609 whole entry, looked up): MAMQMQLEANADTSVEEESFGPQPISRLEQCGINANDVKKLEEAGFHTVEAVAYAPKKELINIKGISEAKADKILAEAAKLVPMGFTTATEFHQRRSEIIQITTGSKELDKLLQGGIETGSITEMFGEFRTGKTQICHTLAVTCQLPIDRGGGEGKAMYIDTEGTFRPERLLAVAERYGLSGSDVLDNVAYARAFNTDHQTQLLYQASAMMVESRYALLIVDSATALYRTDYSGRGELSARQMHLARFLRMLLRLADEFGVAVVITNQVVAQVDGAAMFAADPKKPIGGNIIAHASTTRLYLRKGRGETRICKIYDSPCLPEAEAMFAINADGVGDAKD
#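 Test system: preformed human Rad51 ssDNA filaments; also added: Donor/quencher-labelled 47-bp dsDNA substrate; doses: 10 µM final, single point; times: 37 °C 15-min filament assembly, 30-min compound preincubation, 15-min exchange; detection: FRET fluorescence dequenching, excitation 485 nm, emission 520 nm; read-out basis: Fluorescence-based percent inhibition, control- and blank-normalised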
# Measles CPE: protection of cells from measles virus | Measles virus-infected cells, CPE protection, absorbance | AID 841 | protection (pct of control), % at 4 µM | actives 1.5% (n = 140,000); in the data active = protection mostly above about 24%, no sharp cut-off; inactive = mostly below about 26%
# NPY Y1 blocker: antagonists of human neuropeptide Y receptor Y1; actives 1% (n = 200,000); HEK293-CNG Y1 cells, membrane potential fluorescence; NPY at EC95, then isoproterenol; AID 1040; inhibition, % at 3.6 µM; P25929;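 active = inhibition above the campaign mean inhibition of all tested compounds plus 3 SD, cut at about 20% in these data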
#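 System: HEK293 cells with Y1 receptor plus CNG channel / Probe or stimulus: NPY 25 nM then isoproterenol 1 µM plus Ro 20-1724 25 µM / Compound: one concentration, 3.6 µM, in 0.4% DMSO / Schedule: compound incubation 1 h at room temperature, readout 45 min post-stimulation / Measured by: membrane potential fluorescence / Read-out: % inhibition of NPY effect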
# NPY-Y1 pot conf: confirmation of human NPY-Y1 receptor potentiators or agonists. cell-based NPY-Y1 potentiator/agonist assay. actives 20% (n = 280). shares compounds with NPY-Y1 PAM-ag. activation, % at 3.6 µM; in the data active = activation above about 45%;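 also: cells challenged with NPY at its EC10 plus isoproterenol stimulus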
# NPY-Y2 counter: NPY-Y2 potentiation or agonism as NPY-Y1 counter-screen. HEK293-CNG cells, membrane-potential fluorescence (FLIPR), 1536-well. shares compounds with NPY-Y1 PAM-ag. activation, % at 3.6 µM. actives 20% (n = 280). AID 1649; in the data active = activation above about 33%
# NPY-Y1 ag: activates human NPY-Y1, counter-screen for NPY-Y1 potentiators; shares compounds with NPY-Y1 PAM-ag; HEK293 Y1-CNGC, membrane potential fluorescence, agonist mode; activation, % at 3.6 µM; actives 50% (n = 280); AID 1697;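 active = percent activation above the mean of DMSO-only control wells plus 3 SD of those wells, cut at about 18% in these data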;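 also: cells challenged with isoproterenol plus Ro 20-1724 with no NPY in test wells; Y1 agonism lowers isoproterenol-driven cAMP and reduces probe fluorescence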
# NPY-Y2 ag: human NPY-Y2 agonism as NPY-Y1 counter-screen; shares compounds with NPY-Y1 PAM-ag; HEK293 Y2-CNGC, membrane potential fluorescence, agonist mode; activation, % at 3.6 µM; actives 67% (n = 280); AID 1698;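 active = activation above the solvent-only control wells' mean plus 3 SD, cut at about 11% in these data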;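 also: agonism lowers cAMP so well fluorescence drops in active wells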
# CNGC inh 2: counter-screen for NPY-Y1 potentiators or agonists: CNG channel inhibitors; shares compounds with NPY-Y1 PAM-ag; HEK293-CNG parental, isoproterenol cAMP, membrane potential fluorescence; inhibition, % at 3.6 µM; actives 42% (n = 280); AID 1704;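 active = inhibition above the mean of stimulated solvent-only control wells plus 3 SD, cut at about 22% in these data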
# A number is an active result; 0 = inactive; - = no result shown. Sampled rows, rich in hits. Any-hit rate of the full collection: about 2.8%.
SMILES,NPY-Y2 antag,NPY2 pot ag,NPY-Y1 PAM-ag,Rad51 HR inh,Measles CPE,NPY Y1 blocker,NPY-Y1 pot conf,NPY-Y2 counter,NPY-Y1 ag,NPY-Y2 ag,CNGC inh 2
Cc1ccc(S(=O)(=O)NNc2ccccc2)c(C)c1,0,0,0,-,0,0,-,-,-,-,-
O=C1c2cccc3cccc(c23)C(=O)N1CCN1CCN(CC(O)COCc2ccc(Cl)cc2)CC1 (centres undefined),0,0,37,0,0,0,0,46,31,57,47
COC(=O)CSc1nc2ccc(N)cc2s1,-,0,45,0,-,0,92,67,71,64,85
CCOC(=O)C1CCN(C2=C(NS(=O)(=O)c3ccc(Cl)cc3)C(=O)c3ccccc3C2=O)CC1,-,0,55,-,-,-,72,57,70,65,57
Cc1cccn2c(=O)c3cc(S(=O)(=O)c4ccccc4)c(=N)n(CC4CCCO4)c3nc12 (centres undefined),-,0,0,-,-,-,-,-,-,-,-
Cc1[nH]n(-c2ccc([N+](=O)[O-])cc2)c(=O)c1C=NCCN1CCN(C(=O)c2cccc(F)c2)CC1,0,0,46.8,0,0,0,0,0,0,0,0
COc1ccc(C(=O)C2CCCN(C(=O)C3=CCCC3)C2)c(C)c1 (centres undefined),-,0,0,0,-,0,-,-,-,-,-
Cc1c(Cl)ccc2c1NC(=O)[C@]21[C@@H]2C(=O)N(Cc3ccccc3)C(=O)[C@@H]2[C@@H]2CCCN21,0,0,32,0,0,0,0,0,0,11,0
COc1cccc(NC(=O)C(Sc2nnc(-c3ccncc3)n2-c2ccc(Cl)cc2)c2ccccc2)c1 (centres undefined),0,0,52,0,0,0,60,54,63,40,60
CC(=O)c1ccccc1OCC(O)CN1CCN(CCN2C(=O)c3cccc4cccc(c34)C2=O)CC1 (centres undefined),-,0,36,-,-,0,0,0,0,20,0
Cc1ccc2cc3c(NC(=O)C(C)C)nn(C)c3nc2c1,0,0,37,0,0,0,0,0,0,0,0
COc1ccc(Oc2c(Cl)cnn(-c3ccc(Cl)c(Cl)c3)c2=O)cc1,0,0,81.7,0,0,0,77.6,49.2,61.3,43.2,64.5
COc1cc(C2C(C#N)=C(N)N(c3ccc(F)cc3)C3=C2S(=O)(=O)CC3)ccc1O (centres undefined),-,0,0,0,-,0,-,-,-,-,-
C/C(=N\NC(=O)CNc1ccccc1)c1ccccc1,-,0,0,0,-,0,-,-,-,-,-
O=C(O)/C=C/C(=O)Nc1ccccc1SC(F)(F)F,0,0,0,0,0,0,-,-,-,-,-
CCCCNC(=O)N1CCc2ccccc2C1,0,0,0,-,0,0,-,-,-,-,-
O=C(Nc1ccc(F)cc1)C1C2CCC3C(CCC21)C3(Cl)Cl (centres undefined),-,0,51.6,-,-,-,0,0,0,0,0
Cn1ccnc1C1CCCCN1Cc1nc(Cc2ccccc2F)no1 (centres undefined),-,0,0,0,-,0,-,-,-,-,-
Cc1cccc(Nc2nc(N)c([N+](=O)[O-])c(NCc3ccccc3)n2)c1,-,0,50,-,-,-,48,0,33,31,45
OC(CNC1Cc2ccccc2C1)COc1ccc(Cl)cc1 (centres undefined),-,0,45.4,0,-,-,0,0,17.4,15.6,0
COc1ccc(C(O)C(CN2CCOCC2)c2ccccc2)cc1F (centres undefined),0,0,0,0,0,0,-,-,-,-,-
O=C(Nc1ccccc1N1CCCCC1)c1ccc(Cl)c([N+](=O)[O-])c1,-,0,50.6,0,-,0,45.0,38.5,29.5,37.8,34.3
CS(=O)(=O)Nc1ccc(C2=NN(S(=O)(=O)c3ccc(F)cc3)C(c3ccco3)C2)cc1 (centres undefined),-,0,0,-,-,0,-,-,-,-,-
Brc1ccc(-c2nnc3c4ccccc4nc(N4CCOCC4)n23)cc1,0,0,0,-,0,0,-,-,-,-,-
O=C(Nc1ccccc1N1CCOCC1)c1cc(Br)c(Br)s1,-,0,0,0,-,0,-,-,-,-,-
SMILES,NPY-Y2 antag,NPY2 pot ag,NPY-Y1 PAM-ag,Rad51 HR inh,Measles CPE,NPY Y1 blocker,NPY-Y1 pot conf,NPY-Y2 counter,NPY-Y1 ag,NPY-Y2 ag,CNGC inh 2
Cc1ccc(Cn2nnc3c(=O)n(CC(=O)OCc4ccccc4)cnc32)cc1,0,0,49,0,0,0,0,0,18,11,30
O=C(O)CCc1ccc(-c2cccs2)n1CCc1ccccc1,-,0,0,0,-,0,-,-,-,-,-
CCOC(=O)c1c(N)sc(C(=O)OCCOC)c1C,-,0,0,0,-,0,-,-,-,-,-
COC(=O)c1ccccc1NC(=O)/C=C/C(=O)O,0,0,0,0,0,0,-,-,-,-,-
COc1ccc(N(CCCN2C(=O)c3cccc4cccc(c34)C2=O)C(=O)c2ccncc2)cc1,-,0,42,0,-,0,0,0,0,0,0
CC(=O)n1nc(-c2ccccc2)nc1NCc1ccc(N(C)C)cc1,-,0,0,0,-,0,-,-,-,-,-
CCOC(=O)C(Cc1ccccc1)C(=O)Nc1ccc(N(CC)CC)cc1 (centres undefined),0,0,46,0,0,0,50,0,31,19,0
CCCOC(=O)c1c(-c2ccc(C)cc2C)csc1NC(=O)C1C2CCC(O2)C1C(=O)O (centres undefined),0,0,48,-,0,0,0,0,18,13,0
CCCCC(=O)Nc1ccc(C(=O)Nc2ccc(S(=O)(=O)Nc3ccc(C)cc3)cc2)cc1,0,0,60,0,0,0,0,0,0,16,0
CN(C)CCC(=O)c1cccc(Br)c1,-,0,0,0,-,0,-,-,-,-,-
Cc1cc(/C=C2/SC(=O)N(CC(=O)N3CCOCC3)C2=O)c(C)n1-c1ccccc1F,0,0,0,0,0,0,-,-,-,-,-
Cc1cc(C)c(C#N)c(N2CCN(Cc3ccccc3)CC2)n1,0,0,78,0,0,0,0,0,0,0,0
Cc1nc(CSc2nc3[nH]ncc3c(=O)n2-c2ccccc2)cs1,0,0,0,0,0,0,-,-,-,-,-
CC1CCN(C2=C(NS(=O)(=O)c3ccc(Cl)cc3)C(=O)c3ccccc3C2=O)CC1,0,0,44,0,0,0,99,80,65,57,77
